Laboratory results published in the EternaBench riboswitch data.

Test system: MS2 coat protein
Assay: apparent Kd, MS2 coat protein; higher = weaker binding; RNA-MaP array; FMN 200 µM where present
Procedure, shortened: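 Stalled E. coli RNA polymerase transcribed the designs on Illumina sequencing-chip clusters. SNAP-549-labelled MS2 coat protein was titrated from 0.7 or 1.5 nM, doubling to 3 µM, without and then with constant ligand, in 100 mM Tris-HCl pH 7.5, 80 mM KCl, 4 mM MgCl2, BSA, DTT, yeast tRNA and Tween-20. Per-cluster binding curves were fitted to green signal normalised to red-channel RNA signal and control-cluster median Fmax. The apparent Kd is the median of the filtered fits.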

[1] = designed as: ON switch for flavin mononucleotide, no ligand
[2] = ligand present: flavin mononucleotide, designed as: ON switch for flavin mononucleotide
[3] = designed as: OFF switch for flavin mononucleotide, no ligand
[4] = ligand present: flavin mononucleotide, designed as: OFF switch for flavin mononucleotide

Sequence | apparent Kd [1] | apparent Kd [2] | apparent Kd [3] | apparent Kd [4]
GAGUUUAAGUUUGUCACUUAGAGAGAGGAUAUGGAAAACUUGACAUGAGGAUCACCCAUGUAUAAUCAGAAGGCUCGAGUACGA | 12.1 nM | 7.33 nM |  | 
GCAGCUCCUGACAUGAGGAUCACCCAUGUUUAAUUAUUAAAUCAGGAUAUCCUCUCGAAACGAGAGGAGAAGGGAUAAGCUGCU | 4.83 nM | 5.33 nM |  | 
UUAAUAAUACAAGGAUAUCUAUUGUUCUUAAGACAUACAUGAGGAUCACCCAUGUUAAUAUAUAUAGAGAAGGUGUAUUUUCAG | 27.2 nM | 20 nM |  | 
CUGUUCGGUGUAGGAUAUGCAUAUUCCCAUUAUGCAGAAGGACAUGAGGAUCACCCAUGUAUGUUAUUAUCAUGUGUUACAUGC |  |  | 38.2 nM | 90.2 nM
AAGUAGAUCCGAGGAUAUACAAUCUGGAAACGGUACAUGAGGAUCACCCAUGUAGAAGGCGGAUCUACAGGUACUAAAGUACCA |  |  | 7.4 nM | 16.4 nM
AAGAAGUGAGGAUAUACAUGAACGAAAAAAAAAAAGAGCAUGUAGAAGGCACAUGAGGAUCACCCAUGUCAAAA |  |  | 28.5 nM | 27.3 nM
GGUGGUGAGCAAGGAUAUCGCCACUGCGUGACCUCACAACGGAUACAUGAGGAUCACCCAUGUGGCGAGAAGGUGCGGGAACGG |  |  | 29.4 nM | 44 nM
UCCAAAUCGUAGAAGGGUGACAUGAGGAUCACCCAUGUGCAGCGGCCGUGAACGGCCACGCUGCCACAGGAUAUACGAUGGAGU | 48.4 nM | 74 nM |  | 
GCUAUUGGCUAAGGAUAUGGAUACAUGAGGAUCACCCAUGUAUUUUUUGUGAUCAUAUAAAUGAUCCAGAAGGUAGCUGUUAGC |  |  | 21.9 nM | 62.1 nM
GCACAUGAGGAUCACCCAUGUGGUCCAGAAGGCCAGAGGAUCUGCUUUUAGCAGGUCCCUCAAAUGGAGGAUAUGGAGGGUUCU | 261 nM | 44.7 nM |  | 
CCGAGCUUGGCAGGAUAUAGACUCGAAGUUGAUCCCGCCGGUGGAGACAUGAGGAUCACCCAUGUCUAGAAGGGCCAGUCGAAA |  |  | 11.7 nM | 36 nM
UAUUAAUAAUAAGGAUAUACGUCACUGCUUCGGCAGUGUGGUAAGAUCACAUGAGGAUCACCCAUGUAGAAGGAAUAUAAAAUU |  |  | 11.2 nM | 9.26 nM
GCAGACGUGGUGAGGAUAUGCUCUACCUCGGUAGAGCAGAAGGCACAUGAGGAUCACCCAUGUGACUCCUCAUC |  |  | 18.6 nM | 19.2 nM
CUUCAGUGAGGAUAUACAUAACGGGACGUUAAUAUCGUUAGGUAGAAGGCACAUGAGGAUCACCCAUGUUUAAA |  |  | 92 nM | 66 nM
UUUAUGAAGCUUCGUCAAUACAGUUAGGAUAUGAGAGACAUGAGGAUCACCCAUGUGCAUGUUGAUUAGAAGGAACAAUUAUCU |  |  | 15.6 nM | 14.6 nM
GGCUAGUGAGGAUAUACGUGCAGUCCUCAGUCGCCAGUCGGACAUGAGGAUCACCCAUGUAGAAGGUAUCGGCA |  |  | 35.8 nM | 38.9 nM
GGGUACAUCGGAGGAUAUCAUGUAAAUACAUGAGGAUCACCCAUGUCGAUGGAGACUUCGGAGAUUGAGAAGGCCGAUGUACCG | 434 nM | 27.8 nM |  | 
AAAUCAGCAGGAUAUACGAUUUUAUGCUAGAUAGAGGGACCACAUGAGGAUCACCCAUGUAGAAGGGCUAGAUA |  |  | 24.6 nM | 26.4 nM
CCACGUCACAUUUACAUGAGGAUCACCCAUGUCGAAAGACAUGAGGAUAUGCUACCUAAUUGGUAGCAGAAGGCAUGGACGUGG | 203 nM | 284 nM |  | 
AAUAUGUUGCAGAAGGUUAUUUUUAUAACGUGCCACUUGACAUGAGGAUCACCCAUGUAAUUGAUGAAGGAUAUGCAAUAUAUU |  |  | 6.46 nM | 6.34 nM
GCCGAACAUGAGGAUCACCCAUGUCUGGGUAAUCAAGGAUAUGGGAAGGCUUUGCCAUGACCAGAAGGUGGUUAUC | 209 nM | 23.1 nM |  | 
GGAUAGGACAGAGGAUAUACGUGCAAGAGAUACUAGCAAAAUUUCCUCACAUGAGGAUCACCCAUGUAGAAGGCUGUCCUAUCG |  |  | 57.4 nM | 331 nM
AUACGGGCUAACAUGAGGAUCACCCAUGUGUUAUACUUAAUAUAGGAUAUGUUUAUACUUUUUGGGCAGAAGGAUGGCCCGUAU | 53.5 nM | 44.9 nM |  | 
UUUGUGUCAGGAUAUCGGGCCAGCAAUACGGUAUGUGGGCACGAGAAGGGACAUGAGGAUCACCCAUGUGCCUU |  |  | 14.8 nM | 16.4 nM
CUGGUUGUCGAGGAUAUGCACCAGCUCGCUGACGCAGAAGGCGACACAUGAGGAUCACCCAUGUCGGUUCGCGU |  |  | 21.9 nM | 32.9 nM
GGCGAACAUGAGGAUCACCCAUGUCAGGAUAUCUCUCGCGUUGAAUUGAGGGUGUGUGAGAGAAGGGAUAUGUA |  |  | 49.7 nM | 49.9 nM
GAAUAGGCAGGAUAUACAUGAGGAUCACCCAUGUGCUUGCGAUCGGCAAGCGAACAACGUAGAAGGGCCUUAAC |  |  | 16.2 nM | 37.3 nM
UUUUAACAUGAGGAUCACCCAUGUGAGGAUAUCGUUAUUUAUAUUAAUAUUAAUAAAACGAGAAGGCACAUUUU |  |  | 112 nM | 141 nM

Sequence | apparent Kd [1] | apparent Kd [2] | apparent Kd [3] | apparent Kd [4]
UGUACAUUAUUAAGUAAUUAGGCGAAGGAUAUAUAACAUGAGGAUCACCCAUGUACUAAGUUGAAGUAGAAGGUUGAGCAUUUC | 19 nM | 15.7 nM |  | 
GCAGCGCCUGACAUGAGGAUCACCCAUGUUAGAUUGUUAAGUCAGGAUAUAGUCUAGAAACUAGACUAGAAGGGAUUUGCUGCU | 9.08 nM | 6.83 nM |  | 
GGAUAGGACAGAGGAUAUACGGGCUAGAGAUACUAGCAAAAUUUCCUCACAUGAGGAUCACCCAUGUAGAAGGCUGUCCUAUCG |  |  | 70.1 nM | 864 nM
UGUCCUUGAGGCUCGGACGUGUCGCCAGAAGGCAAUUUCUGACAUGAGGAUCACCCAUGUCCAAUUGAGGAUAUGGCUGCGUUG | 17.3 nM | 5.56 nM |  | 
AAUGGGCAGCAGAAGGCAUGUCUACGGACAUGAGGAUCACCCAUGUAGUGAAGCCGAAAGGCGCAUGAGGAUAUGCUGCCCUAA | 131 nM | 8.45 nM |  | 
UUUCUUGAUGUCAGGAUAUCGGGCACAAAAUCUAACGAGAAGGGACAUGAGGAUCACCCAUGUACGUUUUUGGG |  |  | 92.9 nM | 249 nM
GGAUGACAUAGUCAUCCUUAACGAACAUGAGGAUCACCCAUGUAGGAUAUGCUACUCAAAGAGUAGCAGAAGGGCAUGUGUCUU |  |  | 30.6 nM | 68.8 nM
GUGAGUAGUCAGGAUAUGCUGUACAAAAGUACAGCAGAAGGGAUUACAUGAGGAUCACCCAUGUUUACCUCAUG |  |  | 574 nM | 884 nM
GAUCGCCGUGUCAGGAUAUCUUGUGUACCCACGUUAGAGAAGGGACAUGAGGAUCACCCAUGUACCCUGGCUUU |  |  | 20.6 nM | 20.5 nM
CGAUGUUAUGCAGGAUAUCUCUCUUGAUUGAGGAGAGAAGGGCAUAGGGAGACAUACGCCUUAUUACAUGAGGAUCACCCAUGU |  |  | 9.47 nM | 7.85 nM
UAAAUUAACAAGAAGGCUAACAUGAGGAUCACCCAUGUUGUACAUGGAUAUAGAGGAUAUUGCUAAUUAUUAUUUAUCAUAAUU |  |  | 23.6 nM | 18.3 nM
UAUAUAUAGUAAGGAUAUGUAUAUAUUUAAUAAACAGAAGGUACUGACAUGAGGAUCACCCAUGUUUUAGUGUGGGCAUGUAGA |  |  | 74.1 nM | 110 nM
GCGUGUCGUGUAGGAUAUGACACAGGAAACUGGUCAGAAGGACAUGAGGAUCACCCAUGUAAAAUGUUCAAGAAUAACGCAUGC |  |  | 27.8 nM | 39.2 nM
GUUUUGAUAGGAUAUACAUGAGGAUCACCCAUGUCCCACCCGUUACCUAUGACCAUAUGUAGAAGGAUCGUUUG |  |  | 98.1 nM | 83.9 nM
UGAAAUCAUGUAGGAUAUGCAUGGCGAAGCUACGCAGAAGGACAUGAGGAUCACCCAUGUUCUGGCUACCGAGUUCGGUGGCAA |  |  | 22.1 nM | 105 nM
AUAUGAUAGAUAGGAUAUACUGAGGUUGAAUGGGUAGAAGGAUCGAUAGGGAAGACUACAUGAGGAUCACCCAUGUUGUGUAUU | 151 nM | 81.6 nM |  | 
AGUUAAUAUCGAGGAUAUCUCAUGGAUACAUGAGGAUCACCCAUGUGAAUGGGAGAAGGCGAUAUUAACAGCAUGUUACAUGCA | 32 nM | 7.05 nM |  | 
AGUUACAUGAGGAUCACCCAUGUGUAUAGGGCAACCUAUAGACAGGAUAUCCGGCAUGCGGCCUAGGAGAAGGGUCAAAGAAGA | 91.5 nM | 429 nM |  | 
UCAUACAUGAGGAUCACCCAUGACAUGAGGAUCACCCAUGUGCAGGAUAUACGUGAUAUAAUAUAGUAGAAGGGCAGACCAAAA |  |  | 42.8 nM | 55.1 nM
UUCAUCAAUGAAGGAUAUCUAUGUCCAACAUGAGGAUCACCCAUGUUGAGGAUCACCUAUGUAUAGGAGAAGGUUAAUAUAACU | 7.32 nM | 6.28 nM |  | 
GGUCUGACAUAAGGAUAUGCUCAGGAUAACUGAGCAGAAGGUAUGUGAAAACAUGAGGAUCACCCAUGUGAUCAAUACAGACCA | 18.8 nM | 19.5 nM |  | 
AAAGAGCGAGGAUAUACGUAUCGGUGCGGCCCGCCGAUGUGACAUGAGGAUCACCCAUGUAGAAGGCGCAGAAA |  |  | 26.2 nM | 33 nM
UAUAACUAACAGAAGGGUAUUUGGGAUCAUUAUUAGGAGGAAAUACUAUACAGGAUAUGUAAUACAUGAGGAUCACCCAUGUUC | 20 nM | 15.7 nM |  | 
UAUGAACAUGAGGAUCACCCAUGUGGAAAGGACACAGGAUAUCAUCUCGCACGUGCGAUAUGAGAAGGGUGAUGGU | 117 nM | 180 nM |  | 
UGGCCUUUAGGAUAUCGGGUCUUUAACAUGAGGAUCACCCAUGUGGCACUCUCUUGAGAACGAGAAGGAAAACCCG |  |  | 23.2 nM | 23.7 nM
GGACGUCACAUGAACAUGAGGAUCACCCAUGUAACUAGACAUGAGGAUAUGGUUCCUAAUUGGAACCAGAAGGCAUGGACGUCC | 224 nM | 33 nM |  | 
CUGUGACGGUGCGCAAGUGGACGUAGAAGGGUCACAUGAGGAUCACCCAUGUGGGCCUGCUAGUGACAGGAUAUACGUUCGUGC |  |  |  | 65.2 nM
